What was measured:
[1] = target: T1, BetP (Corynebacterium glutamicum, UniProt P54582, G153D); test: tryptophan fluorescence titration, proteoliposomes; format: binding
T1 sequence (P54582 1-595 G153D): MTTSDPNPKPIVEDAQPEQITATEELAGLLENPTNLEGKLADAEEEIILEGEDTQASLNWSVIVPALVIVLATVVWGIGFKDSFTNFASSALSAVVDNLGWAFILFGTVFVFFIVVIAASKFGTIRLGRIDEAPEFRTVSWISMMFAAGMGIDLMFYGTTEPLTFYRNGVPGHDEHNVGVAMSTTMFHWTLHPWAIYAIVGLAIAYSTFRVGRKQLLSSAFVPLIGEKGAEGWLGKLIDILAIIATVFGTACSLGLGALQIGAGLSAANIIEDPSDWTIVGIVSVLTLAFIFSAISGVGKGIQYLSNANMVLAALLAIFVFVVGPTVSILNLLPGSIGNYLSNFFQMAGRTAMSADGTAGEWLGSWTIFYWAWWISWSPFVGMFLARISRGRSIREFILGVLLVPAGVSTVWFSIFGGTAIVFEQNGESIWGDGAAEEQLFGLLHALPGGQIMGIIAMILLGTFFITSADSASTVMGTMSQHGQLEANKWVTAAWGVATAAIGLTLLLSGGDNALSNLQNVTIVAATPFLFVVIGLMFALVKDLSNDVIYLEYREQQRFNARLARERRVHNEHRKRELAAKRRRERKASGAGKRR
Method in brief: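 Strep-tagged BetP-G153D was expressed in E. coli, affinity-purified in DDM, and reconstituted into E. coli polar-lipid liposomes (lipid/protein 10:1 w/w, 250 mM KPi pH 7.5), used at 100 μg/ml protein. Substrate was 0.1–16 mM with 100 mM NaCl at pH 7.5, or 0.8–30 mM (pH 5.5) or 0.8–100 mM (pH 7.5) without NaCl. Excitation 295 nm; emission at 340 nm, eight readings averaged. Mean and SD were fitted for the binding constant.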

[2] = target: BetP (Corynebacterium glutamicum, UniProt P54582); test: […]-betaine uptake in E. coli MKH13 expressing BetP; format: cell-based; conditions: 250 μM [14C]-betaine, NaCl titration, pH 7.5, 800 mOsmol/kg, 37 °C; labelled compound
BetP (Corynebacterium glutamicum, UniProt P54582), sequence (P54582 whole entry): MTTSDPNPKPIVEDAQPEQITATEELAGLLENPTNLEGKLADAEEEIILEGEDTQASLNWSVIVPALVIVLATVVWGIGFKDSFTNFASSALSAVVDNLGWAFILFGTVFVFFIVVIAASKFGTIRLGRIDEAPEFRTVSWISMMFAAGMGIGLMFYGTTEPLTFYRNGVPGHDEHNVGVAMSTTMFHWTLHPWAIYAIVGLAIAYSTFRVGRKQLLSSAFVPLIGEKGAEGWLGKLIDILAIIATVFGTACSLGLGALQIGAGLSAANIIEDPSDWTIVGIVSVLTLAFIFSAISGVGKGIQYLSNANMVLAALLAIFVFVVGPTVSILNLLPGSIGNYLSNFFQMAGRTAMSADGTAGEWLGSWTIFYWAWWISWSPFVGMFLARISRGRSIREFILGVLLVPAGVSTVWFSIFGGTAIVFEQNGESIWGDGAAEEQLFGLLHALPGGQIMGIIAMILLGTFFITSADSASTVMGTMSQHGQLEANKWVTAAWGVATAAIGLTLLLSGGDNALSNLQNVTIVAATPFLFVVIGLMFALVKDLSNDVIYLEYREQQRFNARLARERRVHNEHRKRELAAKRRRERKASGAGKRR

For `C[N+](C)(C)CCO` [Choline], the Kd [1] was 1150 ± 90 µM.

For `C[N+](C)(C)CC(=O)[O-]` [[14C]-betaine], the “[14C]-betaine uptake in E. coli MKH13 expressing BetP” value [2] was “cells expressing BetP WT or the mutant N309A”.

Reference: publication PMC4745115 (Nature communications, 2014)
